{"source": "ChEMBL document CHEMBL2010643", "about": "(Bioorg Med Chem Lett, 2012)", "key": {"[1]": {"molecular_target": "Ribosomal protein S6 kinase beta-1 (Homo sapiens) (UniProt P23443)", "experiment": "Inhibition of S6K1 assessed as residual activity at 1 uM relative to control"}, "[2]": {"molecular_target": "Angiopoietin-1 receptor (Homo sapiens) (UniProt Q02763)", "experiment": "Inhibition of TIE2 assessed as residual activity at 1 uM relative to control"}, "[3]": {"molecular_target": "Eukaryotic translation initiation factor 2-alpha kinase 3 (Homo sapiens) (UniProt Q9NZJ5)", "experiment": "Inhibition of EIF2AK3 assessed as residual activity at 10 uM relative to control"}, "[4]": {"molecular_target": "Mitogen-activated protein kinase 15 (Homo sapiens) (UniProt Q8TD08)", "experiment": "Inhibition of ERK8 assessed as residual activity at 10 uM relative to control"}, "[5]": {"molecular_target": "Serine/threonine-protein kinase STK11 (Homo sapiens) (UniProt Q15831)", "experiment": "Inhibition of LKB1 assessed as residual activity at 10 uM relative to control"}, "[6]": {"molecular_target": "Serine/threonine-protein kinase 26 (Homo sapiens) (UniProt Q9P289)", "experiment": "Inhibition of MST4 assessed as residual activity at 10 uM relative to control"}, "[7]": {"molecular_target": "Mitogen-activated protein kinase 13 (Homo sapiens) (UniProt O15264)", "experiment": "Inhibition of p38delta MAPK assessed as residual activity at 10 uM relative to control", "outline": "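Radioactivity-based enzymatic kinase assays run across a 124-kinase profiling panel (Dundee), reporting the remaining kinase activity relative to a control.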"}, "[8]": {"molecular_target": "Serine/threonine-protein kinase pim-3 (Homo sapiens) (UniProt Q86V86)", "experiment": "Inhibition of PIM3 assessed as residual activity at 10 uM relative to control"}, "[9]": {"molecular_target": "T1, Leucine-rich repeat serine/threonine-protein kinase 2 (Homo sapiens, UniProt Q5S007)", "T1 sequence (Q5S007 whole entry)": "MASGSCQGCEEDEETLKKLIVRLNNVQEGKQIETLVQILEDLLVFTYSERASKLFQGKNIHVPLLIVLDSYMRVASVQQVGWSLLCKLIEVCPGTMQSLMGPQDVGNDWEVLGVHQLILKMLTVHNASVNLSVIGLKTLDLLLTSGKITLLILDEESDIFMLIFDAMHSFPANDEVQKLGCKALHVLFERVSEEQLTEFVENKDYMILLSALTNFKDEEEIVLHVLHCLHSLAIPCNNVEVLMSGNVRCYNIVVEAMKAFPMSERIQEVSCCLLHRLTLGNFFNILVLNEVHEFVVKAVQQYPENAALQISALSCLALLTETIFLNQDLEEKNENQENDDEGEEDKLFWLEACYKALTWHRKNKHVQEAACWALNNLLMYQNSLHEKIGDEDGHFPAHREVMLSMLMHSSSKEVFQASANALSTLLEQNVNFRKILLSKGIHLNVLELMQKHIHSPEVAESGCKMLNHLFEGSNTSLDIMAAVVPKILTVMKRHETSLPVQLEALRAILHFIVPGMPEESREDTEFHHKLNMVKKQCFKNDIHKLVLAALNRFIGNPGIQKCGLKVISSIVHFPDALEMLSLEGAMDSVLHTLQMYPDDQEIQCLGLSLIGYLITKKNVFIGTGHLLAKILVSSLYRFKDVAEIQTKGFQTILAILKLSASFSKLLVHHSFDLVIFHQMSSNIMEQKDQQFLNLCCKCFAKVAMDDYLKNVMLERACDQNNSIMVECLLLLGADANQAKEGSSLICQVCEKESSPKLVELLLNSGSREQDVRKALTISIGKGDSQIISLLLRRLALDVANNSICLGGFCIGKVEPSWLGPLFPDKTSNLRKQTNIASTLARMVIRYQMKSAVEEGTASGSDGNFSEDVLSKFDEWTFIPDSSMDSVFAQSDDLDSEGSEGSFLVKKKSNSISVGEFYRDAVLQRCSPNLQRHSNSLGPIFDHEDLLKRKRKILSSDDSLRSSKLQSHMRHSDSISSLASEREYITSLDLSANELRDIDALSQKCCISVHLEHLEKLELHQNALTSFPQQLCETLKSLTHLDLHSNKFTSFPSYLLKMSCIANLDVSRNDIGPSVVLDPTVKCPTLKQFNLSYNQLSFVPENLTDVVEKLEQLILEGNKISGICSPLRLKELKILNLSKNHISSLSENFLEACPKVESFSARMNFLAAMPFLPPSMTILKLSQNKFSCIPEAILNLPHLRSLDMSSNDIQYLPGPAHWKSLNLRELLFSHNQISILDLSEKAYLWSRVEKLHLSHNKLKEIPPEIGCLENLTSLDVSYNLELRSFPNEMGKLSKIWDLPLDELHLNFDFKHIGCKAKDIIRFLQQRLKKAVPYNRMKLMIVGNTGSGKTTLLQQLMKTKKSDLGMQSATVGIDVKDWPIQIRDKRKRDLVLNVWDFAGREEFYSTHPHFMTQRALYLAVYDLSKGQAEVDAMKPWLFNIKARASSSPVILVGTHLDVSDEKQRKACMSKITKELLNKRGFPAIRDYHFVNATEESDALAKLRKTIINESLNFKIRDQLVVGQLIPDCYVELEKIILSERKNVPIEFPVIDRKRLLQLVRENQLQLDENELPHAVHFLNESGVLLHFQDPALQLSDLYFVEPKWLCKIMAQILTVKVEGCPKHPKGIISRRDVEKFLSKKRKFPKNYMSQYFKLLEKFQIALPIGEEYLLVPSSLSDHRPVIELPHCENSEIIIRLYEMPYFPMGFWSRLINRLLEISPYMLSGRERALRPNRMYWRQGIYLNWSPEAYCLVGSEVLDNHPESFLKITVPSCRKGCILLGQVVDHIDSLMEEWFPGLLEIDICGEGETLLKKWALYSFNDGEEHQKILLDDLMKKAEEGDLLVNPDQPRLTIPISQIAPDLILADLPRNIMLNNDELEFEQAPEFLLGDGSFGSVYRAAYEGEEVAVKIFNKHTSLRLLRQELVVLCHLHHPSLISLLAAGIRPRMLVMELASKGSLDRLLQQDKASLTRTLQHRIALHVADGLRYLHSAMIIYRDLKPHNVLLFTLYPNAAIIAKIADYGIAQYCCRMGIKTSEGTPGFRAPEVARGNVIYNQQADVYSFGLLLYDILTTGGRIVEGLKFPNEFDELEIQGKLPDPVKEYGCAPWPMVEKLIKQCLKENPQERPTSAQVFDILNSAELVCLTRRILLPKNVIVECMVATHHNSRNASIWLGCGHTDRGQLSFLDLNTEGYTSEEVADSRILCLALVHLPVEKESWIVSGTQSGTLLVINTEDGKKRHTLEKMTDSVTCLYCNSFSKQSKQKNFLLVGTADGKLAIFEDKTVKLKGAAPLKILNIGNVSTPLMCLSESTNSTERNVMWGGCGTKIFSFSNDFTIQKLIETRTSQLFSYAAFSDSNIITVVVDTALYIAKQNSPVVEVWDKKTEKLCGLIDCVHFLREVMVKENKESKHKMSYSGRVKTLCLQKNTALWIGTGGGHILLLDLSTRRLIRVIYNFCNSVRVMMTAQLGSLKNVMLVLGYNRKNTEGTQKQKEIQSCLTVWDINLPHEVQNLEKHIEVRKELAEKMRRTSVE", "experiment": "Inhibition of wild-type LRRK2 phosphorylation at Ser910 expressed in HEK293 cells after 90 mins by immunoblot analysis", "type": "cell-based", "outline": "(§1)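 HEK293 cells stably expressing wild-type GFP-LRRK2 exposed to DMSO or increasing inhibitor concentrations for 90 min. Lysates immunoblotted for LRRK2 phosphorylated at Ser910 and Ser935 and for total LRRK2.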"}, "[10]": {"molecular_target": "T1, Leucine-rich repeat serine/threonine-protein kinase 2", "experiment": "Inhibition of wild-type LRRK2 phosphorylation at Ser910 expressed in HEK293 cells at 0.1 to 0.3 uM after 90 mins by immunoblot analysis", "type": "cell-based", "outline": "as §1"}, "[11]": {"molecular_target": "T1, Leucine-rich repeat serine/threonine-protein kinase 2", "experiment": "Inhibition of wild-type LRRK2 phosphorylation at Ser935 expressed in HEK293 cells at 0.1 to 0.3 uM after 90 mins by immunoblot analysis", "type": "cell-based", "outline": "as §1"}, "[12]": {"system": "Leucine-rich repeat serine/threonine-protein kinase 2 (Homo sapiens), Q5S007 [A2016T]", "sequence (Q5S007 whole entry A2016T)": "as the sequence (Q5S007 whole entry) above, with A2016T counted along it", "experiment": "Inhibition of LRRK2 A2016T mutant phosphorylation at Ser910 expressed in HEK293 cells at 1 to 3 uM after 90 mins by immunoblot analysis", "type": "cell-based"}, "[13]": {"system": "Leucine-rich repeat serine/threonine-protein kinase 2 (Homo sapiens), Q5S007 [A2016T]", "experiment": "Inhibition of LRRK2 A2016T mutant phosphorylation at Ser935 expressed in HEK293 cells at 1 to 3 uM after 90 mins by immunoblot analysis", "type": "cell-based"}, "[14]": {"molecular_target": "T1, Leucine-rich repeat serine/threonine-protein kinase 2", "experiment": "Inhibition of wild type LRRK2 phosphorylation at Ser935 in human lymphoblastoid cells at 0.03 to 3 uM after 90 mins by Western blot analysis", "type": "cell-based"}, "[15]": {"molecular_target": "Leucine-rich repeat serine/threonine-protein kinase 2 (Mus musculus) (UniProt Q5S006)", "experiment": "Inhibition of wild type LRRK2 phosphorylation at Ser935 in mouse 3T3 cells after 90 mins by Western blot analysis", "type": "cell-based", "outline": "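Mouse Swiss 3T3 cells treated with DMSO or increasing inhibitor concentrations for 90 min. Endogenous LRRK2 in lysates immunoblotted with purified phospho-specific antibodies to Ser910 and Ser935 and with a total LRRK2 antibody. Blots done in duplicate, representative of at least two independent experiments.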"}, "Brain": {"system": "Brain", "experiment": "AUClast in Swiss albino mouse brain at 1 mg/kg, iv", "type": "ADME, organism-based", "set-up": "time 0 - last, dose 1 mg/kg, route intravenous", "settings": "in vivo", "outline": "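Male Swiss Albino mice were given a single dose, either intravenous at 1 mg/kg or oral at 10 mg/kg. AUClast was measured in plasma and in brain. Half-life, plasma clearance, volume of distribution and oral bioavailability were derived from the plasma data.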"}, "[16]": {"molecular_target": "Proto-oncogene tyrosine-protein kinase Src (Homo sapiens) (UniProt P12931)", "experiment": "Inhibition of Src assessed as residual activity at 10 uM relative to control"}, "[17]": {"molecular_target": "Calcium/calmodulin-dependent protein kinase kinase 2 (Homo sapiens) (UniProt Q96RR4)", "sequence (Q96RR4 2-588 limits assumed)": "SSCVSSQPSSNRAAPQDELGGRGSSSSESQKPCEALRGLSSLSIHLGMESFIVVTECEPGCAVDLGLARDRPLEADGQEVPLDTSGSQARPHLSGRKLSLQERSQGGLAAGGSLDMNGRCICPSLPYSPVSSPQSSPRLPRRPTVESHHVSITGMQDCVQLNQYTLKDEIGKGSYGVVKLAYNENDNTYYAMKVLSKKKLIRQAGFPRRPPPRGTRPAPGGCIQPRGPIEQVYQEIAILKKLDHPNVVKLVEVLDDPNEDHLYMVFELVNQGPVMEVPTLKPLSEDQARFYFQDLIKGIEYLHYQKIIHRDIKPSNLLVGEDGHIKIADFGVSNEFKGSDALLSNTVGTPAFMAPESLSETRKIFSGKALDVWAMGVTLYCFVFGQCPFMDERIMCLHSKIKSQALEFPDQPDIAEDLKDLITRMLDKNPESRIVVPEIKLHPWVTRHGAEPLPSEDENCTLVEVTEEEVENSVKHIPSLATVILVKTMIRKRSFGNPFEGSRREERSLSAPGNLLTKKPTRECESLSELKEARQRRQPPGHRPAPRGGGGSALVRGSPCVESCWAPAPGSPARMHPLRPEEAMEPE", "experiment": "Inhibition of CAMKKb assessed as residual activity at 1 uM relative to control", "outline": "(§2)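 Standard radioactivity-based enzymatic assays were run across a 124-kinase panel (Dundee profiling), with compound at 1 µM. Kinase activity was expressed relative to control.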"}, "[18]": {"molecular_target": "Dual specificity tyrosine-phosphorylation-regulated kinase 2 (Homo sapiens) (UniProt Q92630)", "sequence (Q92630 whole entry)": "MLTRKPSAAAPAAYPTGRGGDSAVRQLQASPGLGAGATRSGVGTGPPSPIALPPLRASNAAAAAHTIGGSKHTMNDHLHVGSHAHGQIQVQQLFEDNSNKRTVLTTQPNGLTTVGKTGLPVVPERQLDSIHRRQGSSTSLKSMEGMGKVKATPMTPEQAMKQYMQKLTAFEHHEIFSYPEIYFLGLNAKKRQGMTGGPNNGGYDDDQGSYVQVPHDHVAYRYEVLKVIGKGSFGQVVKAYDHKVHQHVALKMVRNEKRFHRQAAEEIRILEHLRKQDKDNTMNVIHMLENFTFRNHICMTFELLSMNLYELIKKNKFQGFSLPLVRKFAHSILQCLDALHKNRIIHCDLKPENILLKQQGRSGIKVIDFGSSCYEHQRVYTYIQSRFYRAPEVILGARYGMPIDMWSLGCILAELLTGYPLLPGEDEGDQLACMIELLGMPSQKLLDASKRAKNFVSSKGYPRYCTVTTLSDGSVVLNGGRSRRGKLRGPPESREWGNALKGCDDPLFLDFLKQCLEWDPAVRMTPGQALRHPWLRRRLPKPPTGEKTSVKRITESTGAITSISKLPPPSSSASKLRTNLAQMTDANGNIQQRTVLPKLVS", "experiment": "Inhibition of DYRK2 assessed as residual activity at 1 uM relative to control", "outline": "as §2"}, "[19]": {"experiment": "Volume of distribution at steady state in Swiss albino mouse at 1 mg/kg, iv", "type": "ADME, organism-based", "set-up": "dose 1 mg/kg, route intravenous", "settings": "in vivo, read-out: Vdss", "outline": "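Male Swiss Albino mice given a single intravenous dose of 1 mg/kg (oral arm 10 mg/kg). Plasma and brain exposure measured, and steady-state volume of distribution derived from the plasma profile.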"}, "Mus musculus [20]": {"system": "Mus musculus", "experiment": "Inhibition of LRRK2 phosphorylation at Ser910 in C57BL/6 mouse spleen at 50 mg/kg, po administered for 8 hrs followed by 2 hrs dosing", "type": "functional, organism-based", "set-up": "dose 50 mg/kg", "outline": "(§3)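 Mice were dosed by oral gavage at 10 or 50 mg/kg. Brain, spleen and kidney were collected. Endogenous LRRK2 was resolved by SDS–PAGE and blotted with phospho-specific antibodies to Ser910 and Ser935 and with an antibody to total LRRK2.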"}, "Mus musculus [21]": {"system": "Mus musculus", "experiment": "Inhibition of LRRK2 phosphorylation at Ser935 in C57BL/6 mouse brain at 10 to 50 mg/kg, po administered for 8 hrs followed by 2 hrs dosing", "type": "functional, organism-based", "outline": "as §3"}, "[22]": {"molecular_target": "Calcium/calmodulin-dependent protein kinase kinase 2 (Homo sapiens) (UniProt Q96RR4)", "experiment": "Inhibition of CAMKKb assessed as residual activity at 10 uM relative to control"}, "[23]": {"molecular_target": "Cyclin-dependent kinase 2/cyclin A (Homo sapiens) (UniProt P24941+P20248+P78396)", "experiment": "Inhibition of CDK2-Cyclin A assessed as residual activity at 10 uM relative to control", "type": "protein-complex assay"}, "[24]": {"molecular_target": "Inhibitor of nuclear factor kappa-B kinase subunit beta (Homo sapiens) (UniProt O14920)", "experiment": "Inhibition of IKKbeta assessed as residual activity at 1 uM relative to control"}, "[25]": {"molecular_target": "Mitogen-activated protein kinase kinase kinase 1 (Homo sapiens) (UniProt Q13233)", "experiment": "Inhibition of MEKK1 assessed as residual activity at 1 uM relative to control"}, "[26]": {"molecular_target": "Serine/threonine-protein kinase 16 (Homo sapiens) (UniProt O75716)", "experiment": "Inhibition of MPSK1 assessed as residual activity at 1 uM relative to control"}, "[27]": {"molecular_target": "RAC-alpha serine/threonine-protein kinase (Homo sapiens) (UniProt P31749)", "experiment": "Inhibition of PKBalpha assessed as residual activity at 1 uM relative to control"}, "[28]": {"molecular_target": "Serine/threonine-protein kinase N2 (Homo sapiens) (UniProt Q16513)", "sequence (Q16513 whole entry, looked up)": "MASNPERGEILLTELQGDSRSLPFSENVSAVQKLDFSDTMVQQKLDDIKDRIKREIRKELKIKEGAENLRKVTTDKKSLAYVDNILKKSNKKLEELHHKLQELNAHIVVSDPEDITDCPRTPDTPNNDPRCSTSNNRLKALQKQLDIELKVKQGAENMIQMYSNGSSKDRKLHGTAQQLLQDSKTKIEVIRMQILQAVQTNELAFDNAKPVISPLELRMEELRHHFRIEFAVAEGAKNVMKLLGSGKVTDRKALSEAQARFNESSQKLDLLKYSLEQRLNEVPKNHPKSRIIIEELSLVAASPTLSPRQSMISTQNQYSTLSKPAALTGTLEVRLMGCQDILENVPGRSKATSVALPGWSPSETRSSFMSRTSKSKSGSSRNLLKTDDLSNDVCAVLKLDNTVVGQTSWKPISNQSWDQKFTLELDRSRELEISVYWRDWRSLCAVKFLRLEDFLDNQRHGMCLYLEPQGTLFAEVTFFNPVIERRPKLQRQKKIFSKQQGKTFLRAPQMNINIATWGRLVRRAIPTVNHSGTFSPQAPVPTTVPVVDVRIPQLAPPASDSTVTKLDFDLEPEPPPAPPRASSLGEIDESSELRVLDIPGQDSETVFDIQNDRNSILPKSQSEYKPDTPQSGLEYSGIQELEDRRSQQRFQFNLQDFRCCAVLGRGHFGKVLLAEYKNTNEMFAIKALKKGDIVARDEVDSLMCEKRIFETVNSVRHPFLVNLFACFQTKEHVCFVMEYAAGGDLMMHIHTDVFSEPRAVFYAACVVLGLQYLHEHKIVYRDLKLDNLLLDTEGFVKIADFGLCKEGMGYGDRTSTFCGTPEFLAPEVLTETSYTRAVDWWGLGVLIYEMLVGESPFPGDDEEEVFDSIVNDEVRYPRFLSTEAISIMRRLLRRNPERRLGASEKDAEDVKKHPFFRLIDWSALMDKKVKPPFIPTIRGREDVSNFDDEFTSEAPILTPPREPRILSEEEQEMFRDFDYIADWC", "experiment": "Inhibition of PRK2 assessed as residual activity at 1 uM relative to control"}, "[29]": {"molecular_target": "Protein-tyrosine kinase 6 (Homo sapiens) (UniProt Q13882)", "experiment": "Inhibition of BRK assessed as residual activity at 1 uM relative to control"}}, "note": "The source made the active and inactive calls. No cut-off for these calls is given here."}
{"compound": "COc1cc(N2CCC(N3CCN(C)CC3)CC2)ccc1Nc1ncc(Cl)c(Nc2ccccc2S(=O)(=O)C(C)C)n1", "note": "[TAE-684]", "values": [{"measurement": "Activity", "setting": "[1]", "result": 99, "unit": "%"}, {"measurement": "Activity", "setting": "[2]", "result": 18, "unit": "%"}, {"measurement": "Activity", "setting": "[3]", "result": 95, "unit": "%"}, {"measurement": "Activity", "setting": "[4]", "result": 26, "unit": "%"}, {"measurement": "Activity", "setting": "[5]", "result": 77, "unit": "%"}, {"measurement": "Activity", "setting": "[6]", "result": 55, "unit": "%"}, {"measurement": "Activity", "setting": "[7]", "result": 87, "unit": "%"}, {"measurement": "Activity", "setting": "[8]", "result": 104, "unit": "%"}, {"measurement": "inhibition", "setting": "[9]", "result": "Dose-dependent effect"}, {"measurement": "inhibition", "setting": "[10]", "result": "Active"}, {"measurement": "inhibition", "setting": "[11]", "result": "Active"}, {"measurement": "inhibition", "setting": "[12]", "result": "Active"}, {"measurement": "inhibition", "setting": "[13]", "result": "Active"}, {"measurement": "inhibition", "setting": "[14]", "result": "Active"}, {"measurement": "inhibition", "setting": "[15]", "result": "Dose-dependent effect"}, {"measurement": "AUClast", "setting": "Brain", "result": 1318, "unit": "ng·h/mL"}, {"measurement": "Activity", "setting": "[16]", "result": 20, "unit": "%"}, {"measurement": "Activity", "setting": "[17]", "result": 9, "unit": "%"}, {"measurement": "Activity", "setting": "[18]", "result": 105, "unit": "%"}, {"measurement": "Vd", "setting": "[19]", "result": 14.5, "unit": "L/kg"}, {"measurement": "inhibition", "setting": "Mus musculus [20]", "result": "Active"}, {"measurement": "inhibition", "setting": "Mus musculus [21]", "result": "inactive"}, {"measurement": "Activity", "setting": "[22]", "result": 5, "unit": "%"}, {"measurement": "Activity", "setting": "[23]", "result": 38, "unit": "%"}, {"measurement": "Activity", "setting": "[24]", "result": 98, "unit": "%"}, {"measurement": "Activity", "setting": "[25]", "result": 109, "unit": "%"}, {"measurement": "Activity", "setting": "[26]", "result": 102, "unit": "%"}, {"measurement": "Activity", "setting": "[27]", "result": 102, "unit": "%"}, {"measurement": "Activity", "setting": "[28]", "result": 51, "unit": "%"}, {"measurement": "Activity", "setting": "[29]", "result": 5, "unit": "%"}]}
